ChEMBL document CHEMBL2321692, “De novo fragment design: a medicinal chemistry approach to fragment-based lead generation” (J Med Chem, 2013)

Tests used:
Hepatitis C virus = experiment: Inhibition of HCV NS5B570n-Con1 expressed in Escherichia coli assessed as radiolabeled nucleotide monophosphate incorporation into acid-insoluble RNA products after 2 hrs by scintillation counting analysis; design: species or system Hepacivirus hominis; details: Con1, 2 h
Outline: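 IC₅₀ in the NS5B polymerase enzyme assay using genotype 1b NS5B, Con1 strain.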

[1] = Binding affinity to HCV NS5B570n-BK expressed in Escherichia coli by surface plasma resonance assay; format: cell-free, Hepatitis C virus (isolate BK)
Outline: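 Kinetic dissociation constant (K_D) measured against genotype 1b NS5B polymerase, BK strain, by surface plasmon resonance.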

[2] = Inhibition of HCV NS5B570n-BK expressed in Escherichia coli assessed as radiolabeled nucleotide monophosphate incorporation into acid-insoluble RNA products after 2 hrs by scintillation counting analysis; design: species or system Hepatitis C virus (isolate BK)

Structure (SMILES)	IC50 (Hepatitis C virus)	Kd [1]	IC50 [2]
O=C1CNC(=O)N1Cc1ccccc1	> 1000 µM		
c1ccc(NNc2ncnc3[nH]ncc23)cc1		78 µM	130 µM
O=C1CNC(=O)N1Cc1ccc(Cl)c(Cl)c1	> 1000 µM		
CC(C)(C)c1ccc(CN2C(=O)CNC2=O)cc1	364 µM	400 µM	
CC1NC(=O)N(Cc2ccc(C(C)(C)C)cc2)C1=O (configuration not stated)	220 µM	144 µM	
CCC1NC(=O)N(Cc2ccc(C(C)(C)C)cc2)C1=O (configuration not stated)	108 µM	93 µM	
CC(C)C1NC(=O)N(Cc2ccc(C(C)(C)C)cc2)C1=O (configuration not stated)	21 µM	18 µM	
CC(C)(C)c1ccc(Cc2ccc[nH]c2=O)cc1	431 µM		
Cc1ccccc1Oc1cccc(-c2ccc[nH]c2=O)c1	80 µM		
CC(C)(C)c1cccc(-c2ccc[nH]c2=O)c1	4 µM	5.8 µM	
COc1ccc(-c2ccc[nH]c2=O)cc1C(C)(C)C		0.57 µM	
